Format in all cases: protein assay
The target of experiment [1] is T1, Dopamine receptor (Bos taurus) (UniProt Q95136+P20288). In words: Compound was tested for enhancement of the binding of [3H]ADTN to dopamine receptors at concentration of 1 nM. An outline of the steps:
(§1)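 Bovine caudate homogenized in 50 mM Tris-HCl pH 7.7, centrifuged twice at 40000g, resuspended in 50 mM Tris pH 7.1 with 0.1% ascorbate, 120 mM NaCl, 5 mM KCl, 2 mM CaCl2, 10 μM pargyline. 0.4-0.6 mg protein, 8 nM [3H]ADTN, peptide at 1, 10 or 100 nM; 10 min, 37 °C, triplicate; GF/B filtration, scintillation counting. Specific binding defined with 1 μM (d)-butaclamol; % enhancement over no-drug basal.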

In experiment [2] the target is T1, Dopamine receptor (Bos taurus). Description: Compound was tested for enhancement of the binding of [3H]ADTN to dopamine receptors at concentration of 100 nM. Summed up:
as §1

The target is the same in experiment [3]. In words: Compound was tested for enhancement of the binding of [3H]-ADTN to dopamine receptors at concentration of 10 nM. An outline of the steps: as §1

Square brackets hold non-standard residues; d marks the D form. Peptide text beside a SMILES is read from it. pGlu = O=C1CC[C@@H](C(=O)O)N1; Pip = O=C(O)[C@@H]1CCCCN1; Thz = O=C(O)[C@@H]1CSCN1; Aze = O=C(O)[C@@H]1CCN1

`CC(C)C[C@H](NC(=O)[C@@H]1CSCN1)C(=O)NCC(N)=O` (H-[Thz]-Leu-Gly-NH2): the Enhancement in experiment [1] turned out to be 7%; in experiment [2], 9.5%; in experiment [3], 8.5%.

As for `CC(C)C[C@H](NC(=O)[C@@H]1C=CCN1)C(=O)NCC(N)=O`, the Enhancement in experiment [1] was found to be 12.4%; in experiment [2], 55%; in experiment [3] it was 40%.

For `CC(C)C[C@H](NC(=O)[C@@H]1CCC(=O)N1)C(=O)NCC(N)=O` ([pGlu]-Leu-Gly-NH2), the Enhancement came out at 13.5% in experiment [1], 36.4% in experiment [2] and 26.5% in experiment [3].

In the case of `CC(C)C[C@H](NC(=O)[C@@H]1CCN1)C(=O)NCC(N)=O` (H-[Aze]-Leu-Gly-NH2), the Enhancement in experiment [1] was found to be 19%; in experiment [2] it was 42%; in experiment [3] it was 40%.

For the compound `CC(C)C[C@H](NC(=O)[C@@H]1CCCN1)C(=O)NCC(N)=O` (stereo in doubt; 2), the Enhancement in experiment [1] worked out at 18%; in experiment [2], 33%; in experiment [3], 25%.

As for `CC(C)C[C@H](NC(=O)[C@H]1C=CCN1)C(=O)NCC(N)=O`, the Enhancement in experiment [1] stood at 9.5%; in experiment [2] it was 14.4%; in experiment [3], 13%.

For the compound `CC(C)C[C@H](NC(=O)[C@@H]1CCCCN1)C(=O)NCC(N)=O` (H-[Pip]-Leu-Gly-NH2), the Enhancement in experiment [1] was 17%; in experiment [2], 58.7%; in experiment [3] it was 38.7%.

Consider `CC(C)C[C@H](NC(=O)[C@@H]1CCCN1)C(=O)NCC(N)=O` (stereo in doubt; 1), for which the results for the Enhancement in experiment [1], in experiment [2] and in experiment [3] were 16%, 46.2% and 28%, respectively.

These data come from ChEMBL document CHEMBL1123255, “Synthesis of Pro-Leu-Gly-NH2 analogues modified at the prolyl residue and evaluation of their effects on the receptor binding activity of the central dopamine receptor agonist, ADTN” (J Med Chem, 1986).
